The test system of assay [1] is Mus musculus. Put plainly: Analgesic activity in mouse assessed as reduction of formalin-induced late nociceptive behavior at 2 mg/kg, ip administered 10 mins before formalin challenge measured every 5 mins for 60 mins in presence of adenosine A1 receptor antagonist DPCPX. In kind it is functional, organism-based. More on the design: dose 2 mg/kg. The essentials: (§1)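 Mice, n = 8-10 per group, randomly assigned; drug or vehicle (0.9% NaCl) given i.p. 10 min before 1.25% formalin in saline (30 µL) into dorsal hind paw; DPCPX 3 mg/kg i.p. co-administered where stated. Lifting, licking, shaking, flinching timed every 5 min for 60 min; early phase 0-7 min, late 15-60 min; mean ± SEM.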

Assay [2] relates to Mus musculus. Put plainly: Analgesic activity in mouse assessed as reduction of formalin-induced early nociceptive behavior at 2 mg/kg, ip administered 10 mins before formalin challenge measured every 5 mins for 60 mins in presence of adenosine A1 receptor antagonist DPCPX. In kind it is functional, organism-based. The arrangement: dose 2 mg/kg. The essentials:
as §1

Active and inactive are the calls of the source. The rule behind the calls is not given here.

As for `CCCn1c(=O)c2[nH]c(C3CCCC3)nc2n(CCC)c1=O`, the outcome in the assay on Mus musculus [1] and with Mus musculus [2] was inactive.

The record behind these values is ChEMBL document CHEMBL1153422, “N6-Cycloalkyl- and N6-bicycloalkyl-C5'(C2')-modified adenosine derivatives as high-affinity and selective agonists at the human A1 adenosine receptor with antinociceptive effects in mice” (J Med Chem, 2009).
